Source: PubChem BioAssay
Sampled rows, rich in hits. Any-hit rate of the full collection: about 1.8%.
DDE Tn6 FP inh: inhibitors of Tn6 peptide binding to fibrin DD(E), primary screen, biochemical, fluorescence polarization, human fibrin, Tn6 probe | Fibrinogen beta chain (Homo sapiens), P02675 | Fibrin DD(E) TRITC-Tn6 fluorescence polarization displacement | inhibition, % at 8.3 µM | actives 0.21% (n = 370,000);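 active = inhibition above a per-campaign cutoff: mean of compounds within control limits plus 3 SD, cut at about 15% in these data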;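 note: 0% = median of all compound wells on the plate and 100% = blocking peptide control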
SIAE primary: human SIAE inhibitors, primary screen, biochemical, fluorescence polarization, FP-Rh probe, 1536-well HTS | Sialate O-acetylesterase (Homo sapiens), Q9HAT2 | SIAE FP-Rh probe binding | inhibition, % at 9.66 µM | actives 0.69% (n = 370,000) | AID 1053197, 2014;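 active = inhibition above a cutoff: mean of compounds within the control limits plus 3 SD of those, cut at about 17% in these data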;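 note: 0% = plate median of compound wells and 100% = probe without SIAE protein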
Tn7 DDE FP: inhibitors of Tn7 peptide binding to fibrin DD(E), primary screen, biochemical, fluorescence polarization, human fibrin, Tn7 probe. inhibition, % at 8.3 µM. AID 720508, 2013. Fibrinogen beta chain (Homo sapiens), P02675. actives 0.13% (n = 370,000). FP displacement of FITC-Tn7 peptide from fibrin DD(E); 0% = median of compound wells per plate;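 active = inhibition above the mean of compounds falling within the control limits plus 3 SD of them, cut at about 14% in these data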;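 note: 0% = plate median of compound wells and 100% = 10 µM Aha-Tn7 peptide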
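Assay system: human fibrin DD(E) protein / Input: 2 µM fibrin DD(E) / Benchmarks: high control of 10 µM Aha-Tn7 peptide / Measured by: fluorescence polarization of the labelled Tn7 tracer / Medium: Tris buffer with calcium and detergent, pH 7.8 / Timing: 10 min compound pre-incubation, 3 h probe incubation at room temperature / Repeats: one replicate per compound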
TCR CD3 inh: inhibitors of human TCR-CD3 interaction, primary screen, biochemical, fluorescence, TAMRA-labeled TCR probe | inhibition, % at 9.4 µM | actives 0.37% (n = 360,000) | AID 651800, 2012; in the data active = inhibition above about 19%;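 note: recombinant mutant TCR 2C K166C tagged with TAMRA read by polarization; 0% = receptor in buffer alone and 100% = receptor with positive control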
ABHD4 inh: ABHD4 inhibitors, primary screen, biochemical, fluorescence polarization, mouse; (Lyso)-N-acylphosphatidylethanolamine lipase (Mus musculus), Q8VD66; purified mABHD4, FP-Rh probe fluorescence polarization; inhibition, % at 8.92 µM; actives 0.54% (n = 370,000); AID 720543, 2013;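 active = inhibition exceeding the mean over every tested compound plus 3 SD, cut at about 30% in these data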;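 note: 0% = plate median of compound wells and 100% = S159A mutant with DMSO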
Target sequence (Q8VD66 whole entry, looked up): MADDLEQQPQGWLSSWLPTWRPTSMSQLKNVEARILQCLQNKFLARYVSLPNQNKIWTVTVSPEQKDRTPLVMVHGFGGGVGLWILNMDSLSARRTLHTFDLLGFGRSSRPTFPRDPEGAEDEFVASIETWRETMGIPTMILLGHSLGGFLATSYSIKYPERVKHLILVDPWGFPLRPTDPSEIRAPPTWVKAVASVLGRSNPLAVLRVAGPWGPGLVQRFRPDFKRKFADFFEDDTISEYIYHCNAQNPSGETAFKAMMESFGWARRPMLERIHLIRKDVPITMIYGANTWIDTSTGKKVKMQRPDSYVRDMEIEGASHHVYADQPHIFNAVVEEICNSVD
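Doses – 8.92 µM, single dose · Material – wild-type mouse ABHD4 protein · Replication – single well per compound (singlicate) · Measure – percent inhibition of probe binding, normalized to plate controls · Schedule – 45 min compound pre-incubation plus 60 min probe step, 25 °C · Detection – fluorescence polarization with parallel and perpendicular emission, 525/598 nm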
HTRA1 inh: HTRA1 serine protease inhibitors, primary screen, biochemical, fluorescence polarization, HTS. Q92743. recombinant HTRA1, FP-rhodamine activity-based probe. inhibition, % at 5.96 µM. actives 0.5% (n = 340,000); in the data active = inhibition above about 36%;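 note: 0% = enzyme with DMSO and 100% = wells lacking enzyme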
DDE Tn6 FP ctr: DD(E)-Tn6 binding inhibition, counter-screen. AID 720621. shares compounds with DDE Tn6 FP inh. Fibrin DD(E), TRITC-Tn6 fluorescence polarization displacement; 0% = median of compound wells, not DMSO. actives 2% (n = 680). inhibition, % at 8.3 µM;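 active = inhibition above the mean of test compounds lying between the control limits plus 3 SD of those, cut at about 14% in these data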;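 note: 0% = median of compound wells and 100% = wells with Aha-Tn7 blocking peptide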
Tn6 DDE conf: inhibitors of Tn6 peptide binding to fibrin DD(E), confirmation, biochemical, fluorescence polarization, human fibrin, Tn6 probe. shares compounds with DDE Tn6 FP inh. FP displacement of TRITC-Tn6 peptide from DD(E); 0% = per-plate median of test wells. inhibition, % at 8.3 µM. actives 10% (n = 680). AID 720631, 2013;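 active = inhibition above the mean of compounds lying within the control limits plus 3 SD, cut at about 16% in these data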;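 note: 100% = high control wells holding a competing inhibitor peptide at 10 µM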
* marks the source's active call; other numbers are inactive results; x = not tested or not shown.

SMILES | DDE Tn6 FP inh | SIAE primary | Tn7 DDE FP | TCR CD3 inh | ABHD4 inh | HTRA1 inh | DDE Tn6 FP ctr | Tn6 DDE conf
C=CCN1[C@@H](Cc2ccccc2)COc2cccc(N3CCCC3)c2S1(=O)=O | -8.5 | 0.8 | -8.7 | x | -3.4 | x | x | x
O=C(N[C@H](C(=O)N1CCC[C@H]1C(=O)NC1CCCC1)C1CCCCC1)c1ccc(Cl)c(Cl)c1 | 4.3 | -1.2 | 4.5 | 4.9 | 4.1 | x | x | x
CC(/C=C1\SC(=S)N(CCC(=O)Nc2ccc(O)cc2)C1=O)=C\c1ccccc1 | 5.8 | -17.1 | 4.2 | 1.9 | -59.3 | -24.2 | x | x
O=C(CSc1nnc(-c2ccccn2)n1Cc1ccco1)Nc1ccc2c(c1)OCO2 | 15.3* | 0.9 | 2.1 | 2.1 | -1.8 | 5.6 | 8.6 | 2.6
CCOC(=O)c1sc(N(Cc2ccccc2)C(=O)COC(=O)c2ccc(O)cc2)nc1C | 26.9* | -66.1 | 6.4 | -4.1 | -78.8 | -57.7 | 8.9 | -2.9
Cc1cc2ccccn2c1C(=O)c1ccc(F)cc1 | -3.7 | -6.4 | 0.2 | -1.3 | 6.6 | -5.8 | x | x
O=C(N/N=C/c1ccc([N+](=O)[O-])s1)c1ccccc1 | -7.7 | 0.3 | 0.1 | 2.1 | 0.9 | 22.0 | x | x
CC(=O)C1=C(C)N(Cc2ccc(Br)cc2)C(=S)NC1c1cccc(F)c1 (stereo not drawn) | 2.5 | -9.3 | 5.0 | 3.3 | -12.0 | x | x | x
O=C(COc1ccccc1)Nc1cccc(-c2nc3cc4ccccc4cc3[nH]2)c1 | 86.5* | -90.0 | 2.5 | 18.6 | -119.2 | -73.7 | 6.6 | 24.6*
O=C(NCCNS(=O)(=O)c1ccc(C(F)(F)F)cc1)N1CCOCC1 | 1.0 | 9.3 | -0.2 | 3.8 | 2.4 | -1.7 | x | x
Cc1cc(C)n(-c2ncc3c(n2)N(CCO)CCOC3=O)n1 | -0.3 | -0.9 | 6.5 | -4.7 | -1.3 | 1.9 | x | x
O=C(CCn1nnc(-c2cccs2)n1)N1CCCCC1 | 11.4 | 6.9 | -7.1 | x | -2.5 | x | x | x
Cc1ccc(O)c(N=Nc2ccccc2)n1 | 16.0* | -0.2 | -4.3 | -2.1 | -4.5 | 1.0 | 0.9 | 0.9
O=C(NC(Cc1cccc(F)c1)C(=O)O)C1CCCCC1 (stereo not drawn) | 15.9* | 7.2 | -2.6 | -1.6 | 0.3 | -2.7 | -1.9 | -6.1
Cc1ccccc1CN1CCCCC(NC(=O)C(C)(C)C)C1=O (stereo not drawn) | 5.9 | 0.9 | 4.0 | x | 2.6 | x | x | x
CC(/C=C/c1ccco1)=N\NC(=O)c1cccnc1 | -0.6 | 4.5 | 6.1 | 12.5 | 2.1 | -5.5 | x | x
N#Cc1cc(F)cc(OC[C@@H](O)CN2CCC(C(O)(c3ccccc3)c3ccccc3)CC2)c1 | 2.2 | -7.9 | 0.0 | x | -4.6 | x | x | x
CC1CCN(S(=O)(=O)c2ccc(C(=O)Nc3nnc(C4CC4)o3)cc2)CC1 | 20.9* | 3.2 | 1.6 | 1.9 | -1.6 | 2.4 | -2.8 | -4.2
CCOC(=O)Cc1cc(-c2ccc(F)cc2)nc2ccc3ccccc3c12 | 16.1* | 6.7 | 11.3 | 5.2 | -0.7 | -7.5 | -0.5 | -5.8
O=C(Nc1ccc(S(=O)(=O)Nc2ncccn2)cc1)C1CC(=O)N(c2ccc(Cl)cc2)C1 (stereo not drawn) | 16.6* | -8.0 | 5.1 | 4.2 | 4.2 | -1.1 | -0.7 | -4.3
NS(=O)(=O)c1ccc(N2CCN(C(=O)C3COc4ccccc4O3)CC2)nc1 (stereo not drawn) | 18.0* | 6.3 | 0.3 | 6.4 | 5.7 | 1.5 | 1.6 | -4.9
CCN1CCN(c2ccc(S(=O)(=O)N3CCCCC3)cc2NC(=O)/C=C/c2cccc(OC)c2OC)CC1 | 16.1* | -3.2 | 10.4 | 5.8 | 9.1 | -11.6 | -4.6 | -8.4
COC(=O)c1cc(NC(=O)NC2CCCCN(Cc3ccc(Cl)cc3)C2=O)cc(C(=O)OC)c1 (stereo not drawn) | -2.0 | 2.8 | -6.9 | x | -11.6 | x | x | x
COC1=CC(=O)OC(c2ccc(C(F)(F)F)cc2)C1 (stereo not drawn) | 16.0* | 3.2 | 8.9 | -6.7 | -1.2 | x | 1.1 | -5.0
O=c1[nH]nc(SCc2ccccc2Cl)n1-c1ccc2c(c1)OCCO2 | 15.8* | -1.6 | 3.3 | 1.1 | -4.2 | x | -5.6 | -7.2
SMILES | DDE Tn6 FP inh | SIAE primary | Tn7 DDE FP | TCR CD3 inh | ABHD4 inh | HTRA1 inh | DDE Tn6 FP ctr | Tn6 DDE conf
COc1ccc(OCC(=O)Nc2cc3c(cc2C(=O)O)OCCCO3)cc1 | 16.6* | -2.4 | 7.4 | 9.9 | -7.2 | -0.6 | 5.1 | 0.5
O=C(NCc1ccc(Cl)cc1)C1CCC(CNc2c(N3CCCCC3)c(=O)c2=O)CC1 (stereo not drawn) | 16.3* | 7.6 | -8.2 | 1.4 | 6.9 | 3.3 | 8.4 | 3.9
O=S(=O)(c1ccccc1)c1cnn(-c2ccccc2)c1-c1ccc(Cl)cc1 | 16.1* | -3.5 | 4.0 | 0.3 | -9.9 | -26.7 | 3.5 | -6.2
CC(C)C(=O)NNC(=O)c1c(O)c2ccccc2[nH]c1=O | -1.6 | 4.9 | 2.6 | 5.3 | 2.6 | 1.9 | x | x
C[C@@H]1CNCCN1c1ccc(N2CCS(=O)(=O)CC2)c(C#N)c1 | -0.7 | -0.6 | -8.5 | -1.2 | -4.5 | x | x | x
O=C(Nc1ccccc1F)Oc1cccc(OC(=O)Nc2ccccc2F)c1 | 15.4* | -7.3 | -0.1 | -1.7 | -0.5 | -1.3 | -0.9 | 0.3
COCCCNc1ncnc2c1sc1nc(-c3ccco3)c3c(c12)CC(C)(C)OC3 | 18.1* | -10.7 | 5.7 | -5.0 | -16.7 | -27.7 | -3.3 | -11.8
CC1CCCN(CCCNC(=O)c2ccc3c(c2)N(Cc2cccc(Cl)c2)C(=O)c2ccccc2S3=O)C1 (stereo not drawn) | 16.0* | -3.8 | 4.9 | 4.4 | -6.3 | -19.2 | -1.9 | -5.3
CCC(C)NC(=O)Nc1ccc(Br)cc1 (stereo not drawn) | 2.8 | -0.8 | -3.8 | 7.2 | -2.1 | 4.9 | x | x
CC(C)(C)c1ccc(NC(=O)CCNC(=O)c2ccco2)cc1 | 15.5* | 6.4 | 7.5 | 3.6 | 3.9 | -7.9 | -4.8 | -5.2
COc1ccc(N2CCN(CCCNC(=O)CCc3cccc(Cl)c3)CC2)cc1 | 3.0 | -4.5 | -4.3 | x | 0.8 | x | x | x
